The values below come from ChEMBL document CHEMBL1130404, “Synthesis and evaluation of polycyclic pyrazolo[3,4-d]pyrimidines as PDE1 and PDE5 cGMP phosphodiesterase inhibitors” (J Med Chem, 1997).

As usually defined, the IC50 is the concentration that gives 50% inhibition. A high value points to weaker potency.

In test [1] the target is 3',5'-cyclic-nucleotide phosphodiesterase (Bos taurus, UniProt A0A3Q1M1E8). Description: Inhibition of Phosphodiesterase 3 from bovine heart. In short, it runs like this: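 Enzymes purified from bovine heart (PDE3) or canine kidney (PDE4); 1 μM [3H]cAMP substrate, 50 mM Tris-HCl pH 7.5, 2 mM MgCl2, 0.1 mg/mL BSA, 30 min at 30 °C. IC50 taken from % inhibition vs log molar concentration; duplicates, mean reported.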
3',5'-cyclic-nucleotide phosphodiesterase, sequence (A0A3Q1M1E8 1-1126): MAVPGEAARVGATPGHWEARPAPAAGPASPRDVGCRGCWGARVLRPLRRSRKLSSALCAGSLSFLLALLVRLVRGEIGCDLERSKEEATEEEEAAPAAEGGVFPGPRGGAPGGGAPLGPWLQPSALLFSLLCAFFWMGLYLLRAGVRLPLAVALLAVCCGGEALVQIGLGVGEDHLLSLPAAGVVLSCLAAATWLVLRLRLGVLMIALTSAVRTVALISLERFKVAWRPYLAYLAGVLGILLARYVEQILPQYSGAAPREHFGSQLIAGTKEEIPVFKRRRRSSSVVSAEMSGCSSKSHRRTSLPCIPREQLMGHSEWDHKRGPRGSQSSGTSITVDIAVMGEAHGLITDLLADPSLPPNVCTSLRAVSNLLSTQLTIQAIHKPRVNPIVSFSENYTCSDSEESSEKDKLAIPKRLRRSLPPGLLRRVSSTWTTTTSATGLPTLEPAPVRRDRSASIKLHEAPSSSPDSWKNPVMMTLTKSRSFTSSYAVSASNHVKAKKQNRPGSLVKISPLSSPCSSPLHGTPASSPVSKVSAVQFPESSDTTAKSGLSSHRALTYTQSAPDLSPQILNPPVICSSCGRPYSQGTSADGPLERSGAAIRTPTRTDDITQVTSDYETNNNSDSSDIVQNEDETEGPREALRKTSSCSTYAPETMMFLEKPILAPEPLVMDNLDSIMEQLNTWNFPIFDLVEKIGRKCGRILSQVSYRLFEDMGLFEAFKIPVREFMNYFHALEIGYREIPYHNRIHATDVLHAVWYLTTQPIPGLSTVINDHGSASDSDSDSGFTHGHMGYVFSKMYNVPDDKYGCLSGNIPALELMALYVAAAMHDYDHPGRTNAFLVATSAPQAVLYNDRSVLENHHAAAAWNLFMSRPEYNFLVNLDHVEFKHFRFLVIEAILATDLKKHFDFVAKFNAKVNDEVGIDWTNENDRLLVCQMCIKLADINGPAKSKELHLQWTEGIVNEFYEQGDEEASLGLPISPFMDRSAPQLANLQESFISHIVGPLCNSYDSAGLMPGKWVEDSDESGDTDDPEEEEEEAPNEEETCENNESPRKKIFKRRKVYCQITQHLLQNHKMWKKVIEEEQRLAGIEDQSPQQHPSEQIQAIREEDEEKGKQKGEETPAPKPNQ

The next test addresses Phosphodiesterase 1 (Bos taurus, UniProt Q01061+P14100). As to the kind of experiment: Inhibition of phosphodiesterases PDE1 from bovine aorta. In kind it is protein assay. In short, it runs like this:
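Bovine aorta enzyme; 50 mM Tris-HCl pH 7.5, 2 mM MgCl2, 0.1 mg/mL BSA, 1 mM CaCl2, 0.1 μM calmodulin, 1 μM [3H]cGMP substrate; 30 min at 30 °C. IC50 read from % inhibition vs log molar concentration curve; duplicates, mean reported.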

Test [2] deals with cGMP-specific 3',5'-cyclic phosphodiesterase (Bos taurus, UniProt Q28156). Description: Inhibition of phosphodiesterase 5 from bovine lung. A digest of the protocol: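 Purified bovine lung enzyme in 50 mM Tris-HCl (pH 7.5), 2 mM MgCl2, 0.1 mg/mL BSA with 1 μM [3H]cGMP as substrate, incubated 30 min at 30 °C. IC50 derived from percent inhibition plotted against log molar concentration; run in duplicate, mean of two reported.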

Test [3] concerns Rattus norvegicus. As to the kind of experiment: Antihypertensive activity in spontaneously hypertensive rats at 10 mg/kg administered orally. The settings on record: route oral. In kind it is functional. A digest of the protocol:
(§1)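 Spontaneously hypertensive rats dosed orally with aqueous solution or suspension in 0.4% methylcellulose vehicle. Value is peak change in mean arterial pressure relative to a vehicle-treated control group.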

The subject of test [4] is Rattus norvegicus. Description: Antihypertensive activity in spontaneously hypertensive rats at 25 mg/kg administered orally. Type of test: functional. The following applies: route oral. A digest of the protocol: as §1
Test [5] concerns the target Phosphodiesterase 4 (Canis familiaris). Description: Inhibition of phosphodiesterase PDE4 from canine kidney.
In test [6] the target is T1, cGMP-dependent 3',5'-cyclic phosphodiesterase (Bos taurus, UniProt P14099).
T1 sequence (P14099 whole entry): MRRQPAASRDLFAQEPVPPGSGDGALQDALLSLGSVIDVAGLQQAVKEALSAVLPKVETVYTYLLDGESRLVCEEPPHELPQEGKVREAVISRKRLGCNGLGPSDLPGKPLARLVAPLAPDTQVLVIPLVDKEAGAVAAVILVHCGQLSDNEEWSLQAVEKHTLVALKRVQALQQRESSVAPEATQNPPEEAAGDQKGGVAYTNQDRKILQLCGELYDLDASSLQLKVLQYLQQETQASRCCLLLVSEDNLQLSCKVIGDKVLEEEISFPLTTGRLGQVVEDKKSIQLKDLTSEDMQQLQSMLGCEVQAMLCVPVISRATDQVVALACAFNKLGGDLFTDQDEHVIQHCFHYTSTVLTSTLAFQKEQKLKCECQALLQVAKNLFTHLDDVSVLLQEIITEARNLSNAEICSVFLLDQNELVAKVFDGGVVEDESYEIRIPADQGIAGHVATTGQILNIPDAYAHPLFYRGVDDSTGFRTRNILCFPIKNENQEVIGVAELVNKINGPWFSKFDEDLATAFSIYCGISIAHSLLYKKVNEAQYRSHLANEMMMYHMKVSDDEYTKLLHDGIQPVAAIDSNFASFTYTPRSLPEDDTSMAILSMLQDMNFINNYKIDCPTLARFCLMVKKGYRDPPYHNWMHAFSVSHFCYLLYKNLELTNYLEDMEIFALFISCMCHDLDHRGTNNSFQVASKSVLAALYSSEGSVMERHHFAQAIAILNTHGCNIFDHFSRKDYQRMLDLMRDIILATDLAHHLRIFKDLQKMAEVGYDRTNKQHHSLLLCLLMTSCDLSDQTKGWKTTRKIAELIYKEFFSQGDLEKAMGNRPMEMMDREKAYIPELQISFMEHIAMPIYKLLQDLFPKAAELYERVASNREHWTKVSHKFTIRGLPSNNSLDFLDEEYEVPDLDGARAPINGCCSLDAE
Description: Inhibition of Phosphodiesterase 2 from bovine adrenal cortex. In short, it runs like this:
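Recombinant bovine adrenal cortex enzyme; [3H]cAMP substrate in 50 mM Tris-HCl pH 7.5, 2 mM MgCl2, 0.1 mg/mL BSA, mixture also holding 5 μM cGMP; 30 min, 30 °C. IC50 from inhibition vs log molar concentration curve; duplicate determinations averaged.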

For `CC(C)[C@@H]1CN2C(=N1)N(C)C(=O)c1c2nn(C)c1Cc1ccccc1`, the IC50 in test [1] stood at 90 µM; against Phosphodiesterase 1 it was 0.02 µM; in test [2] it was 0.1 µM.
Regarding `CN1C(=O)c2c(nn(Cc3ccccc3)c2-c2ccccc2)N2C1=N[C@@H]1CCC[C@@H]12`, the “Delta mmHg” value with Rattus norvegicus [3] was 1. Moreover, the IC50 was 55 µM in test [1], 0.54 µM at Phosphodiesterase 1 and 2.1 µM in test [2].
For the molecule `CN1C(=O)c2c(nn(C)c2Cc2ccccc2)N2C1=N[C@@H]1CCC[C@@H]12` (racemic), the “Delta mmHg” value with Rattus norvegicus [3] (10 mg/kg) was -18. In addition, the IC50 came out at 85 µM in test [1], 0.16 µM against Phosphodiesterase 1 and 0.14 µM in test [2].
For `CN1C(=O)c2c(Cc3ccccc3)n[nH]c2N2C1=N[C@@H]1CCC[C@@H]12` (racemic), in the test on Rattus norvegicus [4], the “Delta mmHg” value is on record as -16. Besides, the IC50 was more than 100 µM in test [1], 1.1 µM on Phosphodiesterase 1 and 0.19 µM in test [2].
With `CN1C(=O)c2c(nn(C)c2Cc2ccccc2)N2CC(C)(C)N=C12`, the IC50 in test [1] was found to be 42 µM; against Phosphodiesterase 1 it was 0.018 µM; in test [2], 0.14 µM.
As for `CN1C(=O)c2c(nn(C)c2Cc2ccccc2)N2CC3(CCCC3)N=C12`, the “Delta mmHg” value in the test with Rattus norvegicus [3] was -33. Also, the IC50 came to 0.23 µM in test [5]; 11 µM in test [6]; 55 µM in test [1]; 0.06 µM against Phosphodiesterase 1; 0.075 µM in test [2].
As to `Cc1nn(Cc2ccccc2)c2c1C(=O)N(C)C1=N[C@@H]3CCC[C@@H]3N12`, the “Delta mmHg” value in the test on Rattus norvegicus [3] was -3. The half-inhibitory concentration (IC50) was determined as 50 µM in test [1], 2 µM against Phosphodiesterase 1 and 1 µM in test [2].
With `CN1C(=O)c2cnn(Cc3ccccc3)c2N2C1=N[C@@H]1CCC[C@@H]12` (racemic), the “Delta mmHg” value in the test on Rattus norvegicus [4] is recorded as -14. Also, the results for the IC50 (in test [1]; on Phosphodiesterase 1; in test [2]) were 55 µM, 29 µM and 3.1 µM, respectively.
`Cc1nc2c(n1Cc1ccccc1)C(=O)N(C)C1=N[C@@H]3CCC[C@@H]3N12`: in the test on Rattus norvegicus [3], the “Delta mmHg” value is reported as -28.
With `CN1C(=O)c2c(nn(C)c2Cc2ccccc2)N2C1=N[C@@H]1CCC[C@@H]12`, the “Delta mmHg” value in the test on Rattus norvegicus [3] (10 mg/kg) is on record as -26. Further, the IC50 in test [1] is 80 µM; against Phosphodiesterase 1, 0.055 µM; in test [2], 0.1 µM.
As for `Cc1n[nH]c2c1C(=O)N(C)C1=N[C@@H]3CCC[C@@H]3N12`, the “Delta mmHg” value in the test on Rattus norvegicus [3] is on record as -7. For the same molecule, the values for the IC50 (in test [1]; at Phosphodiesterase 1; in test [2]) were more than 100 µM, 18 µM and 2.9 µM, respectively.
For the molecule `CN1C(=O)c2c(Cc3ccccc3)nn(C)c2N2C1=N[C@@H]1CCC[C@@H]12` (racemic), the IC50 in test [1] turned out to be 29 µM; at Phosphodiesterase 1 it was 0.85 µM; in test [2] it was 0.4 µM.
